# Tested on: Mus musculus
# Test: Toxicity in NOD/SCID mouse xenografted with human HepG2 cells expressing CES2 gene assessed as body weight loss at 5 mg/kg, iv administered on day 7, 14 and 21 after tumor implantation measured after 3 weeks
# Format: organism-based
# Set-up: dose 5 mg/kg, route intravenous
# Details: in vivo, 504 h
# Summary of the method: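 Same NOD/SCID N-Hep G2 flank xenograft model: i.v. tail-vein dosing on days 7, 14 and 21 in 5% DMSO/95% D5W, doses in Dox-equivalent mg/kg, 10 mice/group, vehicle controls. Body weight recorded weekly and followed over the first 5 weeks.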
smiles,measurement,value
CCCCCOC(=O)Nc1ccc(COC(=O)N2CO[C@@H]3[C@H](C)O[C@@H](O[C@H]4C[C@](O)(C(=O)CO)Cc5c(O)c6c(c(O)c54)C(=O)c4c(OC)cccc4C6=O)C[C@@H]32)cc1,Activity,18%
